Here are results for 2 compounds from ChEMBL document CHEMBL4177624, “Rationally designed hecogenin thiosemicarbazone analogs as novel MEK inhibitors for the control of breast malignancies” (Bioorg Med Chem, 2017).

In general, IC50 refers to the point on the concentration scale where inhibition reaches its midpoint. The low end stands for higher potency, the high end for lower potency.

Activity calls are given as the source filed them. The calls are words filed in the database; no cut-off is given here.

One data set has as its system MCF7. As to the kind of experiment: Antiproliferative activity against human MCF7 cells after 72 hrs by MTT assay. It counts as functional, cell-based. Conditions: MCF7, 72 h. A digest of the protocol:
(§1)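 Six human breast carcinoma lines of differing molecular and phenotypic character were each exposed to a range of concentrations for 72 h. Proliferation was read by MTT. Results are given as mean percent viability, with IC₅₀ ± SEM calculated per cell line.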
(In general: Tetrazolium dyes change colour on reduction, which living cells bring about.)

Data set [1] deals with MDA-MB-231. Briefly: Cytotoxicity against human MDA-MB-231 cells at 75 uM after 24 hrs by LDH release assay (reference value: 100%). It counts as functional. A digest of the protocol: (§2)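 LDH release kit on MDA-MB-231 cells at four doses. LDH in the culture medium used as the marker of plasma membrane damage, expressed as percent cytotoxicity.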
On the technique in general: Release of lactate dehydrogenase indicates damage to the cell membrane.

The next data set has as its system MDA-MB-468. Briefly: Antiproliferative activity against human MDA-MB-468 cells after 72 hrs by MTT assay. It counts as functional, cell-based. Particulars: MDA-MB-468, 72 h. A digest of the protocol:
as §1

For data set [2], the system named is MDA-MB-231. As to the kind of experiment: Cytotoxicity against human MDA-MB-231 cells at 50 uM after 24 hrs by LDH release assay (reference value: 100%). The format is functional. An outline of the steps:
as §2

For data set [3], the system named is MDA-MB-231. As to the kind of experiment: Antitumor activity against human GFP-fused MDA-MB-231 cells xenografted in Foxn1nu/Foxn1+ mouse assessed as tumor growth inhibition at 10 mg/kg, ip administered 3 times per week for 28 days relative to control. The format is functional. Particulars: MDA-MB-231, ip, 672 h, read-out: TGI. An outline of the steps:
(§3)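 Athymic nude Foxn1nu/Foxn1+ mice given orthotopic MDA-MB-231/GFP implants. Once tumors were palpable (5-day latency), mice received 10 mg/kg ip three times weekly for 28 days; controls got vehicle. Tumor volume tracked by caliper, giving percent growth inhibition at study end. Body weight checked at each dose and toxicity signs observed.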

A further data set relates to SK-BR-3. As to the kind of experiment: Antiproliferative activity against human SKBR3 cells after 72 hrs by MTT assay. The format is functional, cell-based. Conditions: SK-BR-3, 72 h. A digest of the protocol: as §1
The target in data set [4] is T1, Dual specificity mitogen-activated protein kinase kinase; MEK1/2 (Homo sapiens) (UniProt P36507+Q02750). As to the kind of experiment: Inhibition of MEK in human MDA-MB-231 cell lysate assessed as reduction in MSK phosphorylation at 1.5 to 4 uM after 72 hrs by Western blot analysis. An outline of the steps:
(§4)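 MDA-MB-231 cells treated with two doses or vehicle, then lysed. Western blot of phosphorylated MEK, ERK (MAPK) and MSK, each compared with vehicle control.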
On the technique in general: A western blot detects proteins with antibodies after separation by electrophoresis.

For data set [5], the system named is MDA-MB-231. Briefly: Antiproliferative activity against human MDA-MB-231 cells after 72 hrs by MTT assay. Conditions: MDA-MB-231, 72 h. The format is functional, cell-based. An outline of the steps: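 MDA-MB-231 triple-negative breast cancer cells were exposed to a range of concentrations for 72 h. Proliferation was read by MTT. Results are given as mean percent viability versus concentration, with IC₅₀ ± SEM calculated from the curve.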

The test system of data set [6] is MDA-MB-231. Briefly: Cytotoxicity against human MDA-MB-231 cells at 100 uM after 24 hrs by LDH release assay (reference value: 100%). It counts as functional. A digest of the protocol: as §2
Data set [7] addresses T1, Dual specificity mitogen-activated protein kinase kinase; MEK1/2 (Homo sapiens). Briefly: Inhibition of MEK in human MDA-MB-231 cell lysate assessed as reduction in MAPK phosphorylation at 1.5 to 4 uM after 72 hrs by Western blot analysis. An outline of the steps:
as §4

The subject of the next data set is BT-474. As to the kind of experiment: Antiproliferative activity against human BT474 cells after 72 hrs by MTT assay. The format is functional, cell-based. Particulars: BT-474, 72 h. A digest of the protocol:
as §1

For the next data set, the system named is T47D. As to the kind of experiment: Antiproliferative activity against human T47D cells after 72 hrs by MTT assay. The format is functional, cell-based. A digest of the protocol:
as §1

Data set [8] deals with MDA-MB-231. Briefly: Cytotoxicity against human MDA-MB-231 cells at 100 uM after 24 hrs by LDH release assay relative to control. The format is functional. An outline of the steps: as §2
Data set [9] concerns MDA-MB-231. Briefly: Cytotoxicity against human MDA-MB-231 cells at 25 uM after 24 hrs by LDH release assay (reference value: 100%). It counts as functional. An outline of the steps:
as §2

A further data set concerns Mus musculus. As to the kind of experiment: Toxicity in Foxn1nu/Foxn1+ mouse xenografted with human GFP-fused MDA-MB-231 cells assessed as reduction in body weight at 10 mg/kg, ip administered 3 times per week for 28 days relative to control. It counts as organism-based. Conditions: in vivo, 672 h. A digest of the protocol:
as §3

In data set [10] the test system is MDA-MB-231. As to the kind of experiment: Antiinvasive activity against human MDA-MB-231 cells at 80 uM after 24 hrs by cell invasion assay relative to control. It counts as functional. A digest of the protocol:
(§5)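 Invasion of MDA-MB-231 cells through extracellular matrix coating in a CultreCoat chamber, four doses, 24 h after plating. Non-invaded cells on the upper surface imaged by microscopy. Percent invasion read against vehicle control; IC50 taken from the dose-response curve.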

Data set [11] deals with MDA-MB-231. Briefly: Antiinvasive activity against human MDA-MB-231 cells after 24 hrs by cell invasion assay. Particulars: MDA-MB-231, 24 h. It counts as functional, cell-based. A digest of the protocol: as §5
Data set [12] deals with MDA-MB-231. As to the kind of experiment: Antimigratory activity against human MDA-MB-231 cells at 10 to 80 uM after 24 hrs by scratch wound-healing assay. The format is functional, cell-based.
Data set [13] has as its target T1, Dual specificity mitogen-activated protein kinase kinase; MEK1/2 (Homo sapiens). As to the kind of experiment: Inhibition of MEK phosphorylation in human MDA-MB-231 cell lysate at 1.5 to 4 uM after 72 hrs by Western blot analysis. An outline of the steps:
as §4

Data set [14] concerns MDA-MB-231. As to the kind of experiment: Cytotoxicity against human MDA-MB-231 cells at 5 uM after 24 hrs by LDH release assay (reference value: 100%). The format is functional. An outline of the steps: (§6)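 MDA-MB-231 cells were treated at four concentrations. LDH released into the culture medium through damaged plasma membranes was measured with a commercial LDH cytotoxicity kit and expressed as percent cytotoxicity.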

Data set [15] relates to MDA-MB-231. As to the kind of experiment: Cytotoxicity against human MDA-MB-231 cells at 10 uM after 24 hrs by LDH release assay (reference value: 100%). It counts as functional. An outline of the steps:
as §6

In data set [16] the test system is MDA-MB-231. Briefly: Antimigratory activity against human MDA-MB-231 cells after 24 hrs by scratch wound-healing assay. It counts as functional, cell-based.
Data set [17] relates to MDA-MB-231. As to the kind of experiment: Cytotoxicity against human MDA-MB-231 cells at 2.5 uM after 24 hrs by LDH release assay (reference value: 100%). The format is functional. A digest of the protocol:
as §6

Data set [18] has as its system MDA-MB-231. As to the kind of experiment: Cytotoxicity against human MDA-MB-231 cells at 1.25 uM after 24 hrs by LDH release assay (reference value: 100%). The format is functional. An outline of the steps:
as §6

The test system of the next data set is MCF-10A. Briefly: Cytotoxicity against human MCF10A cells at 1 to 20 uM by MTT assay. It counts as cell-based. An outline of the steps: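 Immortalized, non-tumorigenic MCF-10A mammary epithelial cells were treated at several concentrations (1-20 μM). Mean percent viability was compared with the matching vehicle control-treated group.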
The test system of data set [19] is MDA-MB-231. Briefly: Cytotoxicity against human MDA-MB-231 cells at 10 uM after 24 hrs by LDH release assay relative to control. The format is functional.
Data set [20] deals with MDA-MB-231. As to the kind of experiment: Antiinvasive activity against human MDA-MB-231 cells at 5 uM after 24 hrs by cell invasion assay relative to control. The format is functional. An outline of the steps: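 MDA-MB-231 cells were plated in CultreCoat coated-insert invasion chambers and treated at four concentrations or with vehicle. At 24 h post-plating, non-invading cell density on the upper surface was assessed by microscopy. Percent invasion inhibition relative to vehicle was calculated, and IC₅₀ was derived from the dose-response.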

T1 sequence (P36507 whole entry, looked up): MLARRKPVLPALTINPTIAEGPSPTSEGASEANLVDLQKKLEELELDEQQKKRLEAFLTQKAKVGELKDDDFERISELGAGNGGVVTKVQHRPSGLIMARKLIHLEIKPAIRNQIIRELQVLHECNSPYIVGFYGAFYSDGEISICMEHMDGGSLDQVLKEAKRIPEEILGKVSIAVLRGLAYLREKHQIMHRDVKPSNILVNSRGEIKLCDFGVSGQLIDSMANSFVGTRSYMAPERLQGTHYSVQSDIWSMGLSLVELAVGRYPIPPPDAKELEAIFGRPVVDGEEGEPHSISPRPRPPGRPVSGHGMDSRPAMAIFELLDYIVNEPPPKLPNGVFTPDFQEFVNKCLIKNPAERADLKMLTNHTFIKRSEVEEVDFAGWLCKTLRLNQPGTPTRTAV
T1 sequence (Q02750 whole entry, looked up): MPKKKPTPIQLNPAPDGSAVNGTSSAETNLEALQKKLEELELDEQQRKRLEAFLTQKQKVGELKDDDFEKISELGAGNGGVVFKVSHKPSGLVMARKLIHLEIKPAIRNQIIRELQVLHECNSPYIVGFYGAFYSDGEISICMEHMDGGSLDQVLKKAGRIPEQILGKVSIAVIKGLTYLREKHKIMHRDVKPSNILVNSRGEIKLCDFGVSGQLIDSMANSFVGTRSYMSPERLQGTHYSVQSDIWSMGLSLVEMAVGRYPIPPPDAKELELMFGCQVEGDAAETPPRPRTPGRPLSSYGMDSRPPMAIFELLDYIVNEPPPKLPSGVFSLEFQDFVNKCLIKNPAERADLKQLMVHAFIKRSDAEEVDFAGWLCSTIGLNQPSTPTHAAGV

Turning to `C[C@@H]1CC[C@@]2(OC1)O[C@H]1C[C@H]3[C@@H]4CC[C@H]5C[C@@H](O)CC[C@]5(C)[C@H]4CC(=O)[C@]3(C)[C@H]1[C@@H]2C`, the IC50 with MCF7 amounted to 31000 nM; with MDA-MB-468, 35200 nM; in the data set on SK-BR-3, 33300 nM; in the data set on MDA-MB-231 [5], 28700 nM; in the data set on BT-474, 38200 nM; with T47D, 36600 nM. The compound also yielded an IC50 in the data set with MDA-MB-231 [11] of 37100 nM. Further, the Activity in the data set with MDA-MB-231 [1] is given as 10.3%; with MDA-MB-231 [2] it was 2.72%; in the data set with MDA-MB-231 [6], 27.8%; with MDA-MB-231 [8] it was 27.8%; in the data set on MDA-MB-231 [9], 0.04%; in the data set on Mus musculus, “Non-Toxic”. Also, in the data set on MDA-MB-231 [10], the Activity came out at 86.2%. Besides, the inhibition in vivo at 10 mg/kg with MDA-MB-231 [3] is 57.4%. Moreover, the inhibition entry in data set [4], in data set [7] and in data set [13] was “Active” throughout. Also, the result in the data set with MDA-MB-231 [12] was Active.

Consider `Cc1ccccc1NC(=S)N/N=C1\C[C@H]2[C@@H](CC[C@H]3C[C@@H](O)CC[C@@]32C)[C@@H]2C[C@@H]3O[C@]4(CC[C@@H](C)CO4)[C@@H](C)[C@@H]3[C@@]12C`, for which the IC50 in the data set with MCF7 is 2100 nM; in the data set on MDA-MB-468 it was 2400 nM; with SK-BR-3, 2300 nM; with MDA-MB-231 [16] (MDA-MB-231, 24 h), 2500 nM; with MDA-MB-231 [5], 1900 nM; with BT-474, 2600 nM. Moreover, the IC50 in the data set on T47D came out at 3000 nM; in the data set on MDA-MB-231 [11] it was 2200 nM. For the same compound, the Activity is 1.8% with MDA-MB-231 [14]; 5.94% in the data set on MDA-MB-231 [15]; “Dose-dependent effect” with MDA-MB-231 [16]; 1.27% in the data set with MDA-MB-231 [17]; 0.74% with MDA-MB-231 [18]; “Non-Toxic” with MCF-10A. Also, the Activity is listed as 5.9% in the data set on MDA-MB-231 [19], “Non-Toxic” in the data set with Mus musculus and 92.4% in the data set with MDA-MB-231 [20]. In addition, the inhibition in vivo at 10 mg/kg with MDA-MB-231 [3] worked out at 78.1%. Moreover, the inhibition entry in data set [4], in [7] and in data set [13] was “Active” each time.
